Data on 14 molecules can be found in ChEMBL document CHEMBL1150779, “Triazolopyrimidine-based dihydroorotate dehydrogenase inhibitors with potent and selective activity against the malaria parasite Plasmodium falciparum” (J Med Chem, 2008).

One may read the IC50 as the midpoint of a concentration-inhibition curve. One may read the EC50 as the concentration at which the effect is half-maximal.

Where only a bound is given, the exact number is not on record here.

Sequence of Dihydroorotate dehydrogenase (quinone), mitochondrial (Q02127 whole entry): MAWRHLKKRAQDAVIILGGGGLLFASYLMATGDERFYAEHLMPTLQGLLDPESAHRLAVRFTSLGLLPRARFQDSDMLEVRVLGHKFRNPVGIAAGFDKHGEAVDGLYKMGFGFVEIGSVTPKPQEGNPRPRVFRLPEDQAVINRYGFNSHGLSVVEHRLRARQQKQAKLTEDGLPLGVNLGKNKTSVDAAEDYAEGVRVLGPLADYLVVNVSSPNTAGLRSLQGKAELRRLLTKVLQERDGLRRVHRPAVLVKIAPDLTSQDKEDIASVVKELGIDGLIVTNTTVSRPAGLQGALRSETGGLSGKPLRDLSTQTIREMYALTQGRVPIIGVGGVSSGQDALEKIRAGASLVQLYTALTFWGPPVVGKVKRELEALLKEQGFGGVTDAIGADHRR

For the first assay, the target named is T1, Dihydroorotate dehydrogenase (Plasmodium falciparum, UniProt Q54A96).
T1 sequence (Q54A96 whole entry): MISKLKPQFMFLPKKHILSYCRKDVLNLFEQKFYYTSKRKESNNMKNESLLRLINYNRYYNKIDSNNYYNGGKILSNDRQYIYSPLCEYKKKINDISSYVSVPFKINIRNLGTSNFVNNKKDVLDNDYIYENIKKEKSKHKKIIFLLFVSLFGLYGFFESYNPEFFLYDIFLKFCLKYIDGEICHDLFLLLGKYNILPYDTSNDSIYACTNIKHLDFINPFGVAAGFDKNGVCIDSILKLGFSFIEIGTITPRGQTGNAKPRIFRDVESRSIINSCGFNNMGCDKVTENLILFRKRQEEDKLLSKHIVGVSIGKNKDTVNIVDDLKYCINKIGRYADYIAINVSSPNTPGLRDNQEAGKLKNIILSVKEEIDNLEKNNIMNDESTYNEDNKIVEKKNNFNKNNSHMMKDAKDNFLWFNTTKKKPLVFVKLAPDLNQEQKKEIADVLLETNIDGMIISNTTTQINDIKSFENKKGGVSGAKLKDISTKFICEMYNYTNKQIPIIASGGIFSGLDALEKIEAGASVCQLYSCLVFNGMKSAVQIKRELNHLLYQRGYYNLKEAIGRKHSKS
Briefly: Inhibition of Plasmodium falciparum DHODH assessed as reduction of 2,6-dichloroindophenol by stopped flow spectroscopy.
Details: not given
A digest of the protocol: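 Truncated soluble enzyme expressed in E. coli. Steady-state assay: DCIP (0.12 mM) reduction at 600 nm, 5–10 nM enzyme, 0.2 mM L-dihydroorotate, 0.02 mM CoQD, in 100 mM HEPES pH 8.0, 150 mM NaCl, 10% glycerol, 0.1% Triton, 20°C.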
On to `Cc1cc(Nc2cc3ccccc3cc2O)n2ncnc2n1`, for which the IC50 is 330 nM.
Still for that read-out and setting: in the case of `Cc1cc(Nc2ccc3c(=O)cc(C)oc3c2)n2ncnc2n1` it was 2000 nM.
Still for that read-out and setting: in the case of `Cc1nc2ncnn2c(Nc2ccc3ccccc3c2)c1C` it was 160 nM; in that of `Cc1cc(Nc2cccc3ccccc23)n2ncnc2n1`, 45000 nM.
Turning to `Cc1cc(N(C)c2ccc3ccccc3c2)n2ncnc2n1`, the IC50 was 3000 nM.
As to `Cc1cc(Nc2cnc3ccccc3c2)n2ncnc2n1`, the IC50 is 1700 nM.
Turning to `Cc1cc(Nc2ccc(C(N)=O)cc2)n2ncnc2n1`, the half-maximal inhibitory concentration (IC50) was more than 200000 nM.
On to `CCc1cc(Nc2ccc3ccccc3c2)n2ncnc2n1`, for which the IC50 is 190 nM.
Still for that read-out and setting: next, `Cc1cc(Nc2ccc3ncccc3c2)n2ncnc2n1`: 1200 nM; `FC(F)(F)c1cc(Nc2ccc3ccccc3c2)n2ncnc2n1`: 210 nM.
`Cc1cc(Nc2ccc3cc4ccccc4cc3c2)n2ncnc2n1`: the IC50 was found to be 56 nM.
Same read-out and setting: next, `Cc1cc(N(Cc2ccccc2)c2ccc3ccccc3c2)n2ncnc2n1`: 93000 nM; `Cc1cc(Nc2ccccc2)n2ncnc2n1`: more than 100000 nM.

For a further assay, the system named is Plasmodium falciparum. Briefly: Antiplasmodial activity against Plasmodium falciparum 3D7 in erythrocytes as [3H]hypoxanthine uptake. Format: functional, organism-based.
Details: not given
A digest of the protocol: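 Parasites grown in RPMI-1640 with 20% human type A+ plasma and 2% (w/v) red blood cells; drug-treated infected erythrocytes assayed for [3H]-hypoxanthine uptake. Triplicate points over a range of inhibitor concentrations; EC50 from fit of % proliferation to a Hill-type equation; reported values average at least 2 independent experiments.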
Consider `Cc1cc(Nc2cc3ccccc3cc2O)n2ncnc2n1`, for which the midpoint of inhibition, the IC50, lay at 1700 nM.
Still for that read-out and setting: in the case of `Cc1cc(Nc2ccc3c(=O)cc(C)oc3c2)n2ncnc2n1` it was 410 nM; in that of `Cc1nc2ncnn2c(Nc2ccc3ccccc3c2)c1C`, 550 nM.
In the case of `Cc1cc(Nc2cccc3ccccc23)n2ncnc2n1`, the IC50 stood at 4400 nM.
`Cc1cc(N(C)c2ccc3ccccc3c2)n2ncnc2n1` showed an IC50 of 16000 nM.
In turn, `Cc1cc(Nc2cnc3ccccc3c2)n2ncnc2n1` showed an IC50 of 1600 nM.
Molecule `Cc1cc(Nc2ccc(C(N)=O)cc2)n2ncnc2n1` displayed an IC50 of more than 50000 nM.
In the case of `CCc1cc(Nc2ccc3ccccc3c2)n2ncnc2n1`, the IC50 is 310 nM.
As for `Cc1cc(Nc2ccc3ncccc3c2)n2ncnc2n1`, the IC50 was found to be 2200 nM.
The same measure, in the same setting: next, `FC(F)(F)c1cc(Nc2ccc3ccccc3c2)n2ncnc2n1`: 3300 nM; `Cc1cc(Nc2ccc3cc4ccccc4cc3c2)n2ncnc2n1`: 190 nM; `Cc1cc(Nc2ccc3ccccc3c2)n2ncnc2n1`: 79 nM.
Molecule `Cc1cc(N(Cc2ccccc2)c2ccc3ccccc3c2)n2ncnc2n1` yielded an IC50 of 35000 nM.
Take `Cc1cc(Nc2ccccc2)n2ncnc2n1`: the IC50 was more than 100000 nM.

The next assay addresses Dihydroorotate dehydrogenase (quinone), mitochondrial (Homo sapiens, UniProt Q02127). As to the kind of experiment: Inhibition of human DHODH assessed as reduction of 2,6-dichloroindophenol by stopped flow spectroscopy.
Details: not given
A digest of the protocol:
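Truncated soluble enzyme expressed in E. coli. Steady-state assay: DCIP (0.12 mM) reduction at 600 nm, 5–10 nM enzyme, 0.2 mM L-dihydroorotate, 0.02 mM CoQD, in 100 mM HEPES pH 8.0, 150 mM NaCl, 10% glycerol, 0.1% Triton, 20°C. CoQ-independent oxidase background subtracted; triplicate points per concentration; IC50 from curve fit, ≥2 experiments.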
Take `Cc1cc(Nc2cc3ccccc3cc2O)n2ncnc2n1`: the half-maximal inhibitory concentration (IC50) was more than 200000 nM.
On the same count and under the same terms, next, `Cc1cc(Nc2ccc3c(=O)cc(C)oc3c2)n2ncnc2n1`: more than 200000 nM.
As for `Cc1nc2ncnn2c(Nc2ccc3ccccc3c2)c1C`, the half-maximal inhibitory concentration (IC50) was more than 200000 nM.
For the molecule `Cc1cc(Nc2cccc3ccccc23)n2ncnc2n1`, the IC50 is more than 200000 nM.
In the case of `Cc1cc(N(C)c2ccc3ccccc3c2)n2ncnc2n1`, the IC50 was more than 200000 nM.
`Cc1cc(Nc2cnc3ccccc3c2)n2ncnc2n1`: the IC50 was more than 200000 nM.
As for `Cc1cc(Nc2ccc(C(N)=O)cc2)n2ncnc2n1`, the IC50 was more than 200000 nM.
Same read-out and setting: in the case of `CCc1cc(Nc2ccc3ccccc3c2)n2ncnc2n1` it was more than 200000 nM.
As to `Cc1cc(Nc2ccc3ncccc3c2)n2ncnc2n1`, the IC50 is more than 200000 nM.
With `FC(F)(F)c1cc(Nc2ccc3ccccc3c2)n2ncnc2n1`, the IC50 is more than 200000 nM.
The same measure, in the same setting: in the case of `Cc1cc(Nc2ccc3cc4ccccc4cc3c2)n2ncnc2n1` it was more than 200000 nM; in that of `Cc1cc(Nc2ccc3ccccc3c2)n2ncnc2n1`, more than 200000 nM.
`Cc1cc(N(Cc2ccccc2)c2ccc3ccccc3c2)n2ncnc2n1`: the IC50 was more than 200000 nM.
As for `Cc1cc(Nc2ccccc2)n2ncnc2n1`, the IC50 is more than 200000 nM.

A further assay relates to Plasmodium falciparum. Briefly: Antiplasmodial activity against Plasmodium falciparum FCR3 in erythrocytes as [3H]hypoxanthine uptake. The conditions noted are these: FCR3, 3 h.
`Cc1cc(Nc2ccc3ccccc3c2)n2ncnc2n1` showed an EC50 of 180 nM.

Another assay deals with Plasmodium falciparum. As to the kind of experiment: Antiplasmodial activity against Plasmodium falciparum K1 in erythrocytes as [3H]hypoxanthine uptake. To be noted: K1, 3 h.
Molecule `Cc1cc(Nc2ccc3ccccc3c2)n2ncnc2n1` showed an EC50 of 140 nM.

The test system of another assay is Plasmodium falciparum. Briefly: Antiplasmodial activity against Plasmodium falciparum Dd2 in erythrocytes as [3H]hypoxanthine uptake. The conditions noted are these: Dd2, 3 h.
The molecule `Cc1cc(Nc2ccc3ccccc3c2)n2ncnc2n1` gave an EC50 of 140 nM. This counts as sub-micromolar.

A further assay has as its system Plasmodium falciparum. As to the kind of experiment: Antiplasmodial activity against Plasmodium falciparum HB3 in erythrocytes as [3H]hypoxanthine uptake. The conditions noted are these: HB3, 3 h.
The molecule `Cc1cc(Nc2ccc3ccccc3c2)n2ncnc2n1` came in with a 50% effective concentration (EC50) of 100 nM.

A further assay concerns Plasmodium falciparum. As to the kind of experiment: Antiplasmodial activity against Plasmodium falciparum D6 in erythrocytes as [3H]hypoxanthine uptake. To be noted: D6, 3 h.
For the molecule `Cc1cc(Nc2ccc3ccccc3c2)n2ncnc2n1`, it took 58 nM to reach a half-maximal effect (EC50).

The next assay has as its system L1210. Briefly: Cytotoxicity against mouse L1210 cells.
Details: not given
The molecule `Cc1cc(Nc2ccc3ccccc3c2)n2ncnc2n1` had an EC50 of more than 10000 nM.
